Assay results published in ChEMBL document CHEMBL4340554, “Design, synthesis and biological evaluation of novel 4,5-dihydro-[1,2,4]triazolo[4,3-f]pteridine derivatives as potential BRD4 inhibitors” (Bioorg Med Chem, 2019).
Calls of active or inactive are those of the source. No cut-off for these calls is given here.

Columns and labels:
[1] = Inhibition of […] BRD4 bromodomain 1 incubated for 60 mins by TR-FRET assay
HL-60 = assay: Antiproliferative activity against human HL60 cells incubated for 72 hrs by CCK-8 assay; format: functional, cell-based; conditions: HL-60, 72 h
MV4-11 [2] = assay: Antiproliferative activity against human MV4-11 cells incubated for 72 hrs by CCK-8 assay; format: functional, cell-based; conditions: MV4-11, 72 h
MV4-11 [3] = assay: Induction of apoptosis in human MV4-11 cells assessed as viable cells level at 1 uM incubated for 24 hrs by Annexin V-FITC and propidium iodide staining based flow cytometry (reference value: 97.7%); format: functional
MV4-11 [4] = assay: Induction of cell cycle arrest in human MV4-11 cells assessed as accumulation at G1 phase incubated for 24 hrs by propidium iodide staining based flow cytometry; format: functional
In short: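 MV4;11 cells, used within two months of culture, grown in IMDM with 10% FBS and 1% penicillin-streptomycin at 37℃ under CO2. Cells were treated with compound for 24 h and then processed with a cell cycle detection kit following the kit protocol. Phase distribution was analysed by flow cytometry.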

MV4-11 [5] = assay: Induction of apoptosis in human MV4-11 cells assessed as early apoptotic cells level at 5 uM incubated for 24 hrs by Annexin V-FITC and propidium iodide staining based flow cytometry (reference value: 0.8%); format: functional
MV4-11 [6] = assay: Induction of apoptosis in human MV4-11 cells assessed as late apoptotic cells level at 5 uM incubated for 24 hrs by Annexin V-FITC and propidium iodide staining based flow cytometry (reference value: 1.5%); format: functional
MV4-11 [7] = assay: Induction of apoptosis in human MV4-11 cells assessed as necrotic cells level at 1 uM incubated for 24 hrs by Annexin V-FITC and propidium iodide staining based flow cytometry (reference value: 0.0%); format: functional
MV4-11 [8] = assay: Induction of apoptosis in human MV4-11 cells assessed as necrotic cells level at 5 uM incubated for 24 hrs by Annexin V-FITC and propidium iodide staining based flow cytometry (reference value: 0.0%); format: functional
MV4-11 [9] = assay: Induction of apoptosis in human MV4-11 cells assessed as early apoptotic cells level at 1 uM incubated for 24 hrs by Annexin V-FITC and propidium iodide staining based flow cytometry (reference value: 0.8%); format: functional
MV4-11 [10] = assay: Induction of apoptosis in human MV4-11 cells assessed as late apoptotic cells level at 1 uM incubated for 24 hrs by Annexin V-FITC and propidium iodide staining based flow cytometry (reference value: 1.5%); format: functional
MV4-11 [11] = assay: Induction of apoptosis in human MV4-11 cells assessed as viable cells level at 5 uM incubated for 24 hrs by Annexin V-FITC and propidium iodide staining based flow cytometry (reference value: 97.7%); format: functional
MV4-11 [12] = assay: Reduction in c-Myc protein expression in human MV4-11 cells at 1 to 10 uM incubated for 4 hrs Western blotting; format: functional, cell-based
In short: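 MV4;11 leukemia cells (used within two months) were grown in IMDM with 10% FBS and 1% penicillin-streptomycin at 37℃ and 5% CO2. Log-phase cells were cultured 24 h, then treated for 4 h. They were lysed at 4℃ and protein was quantified by BCA. Lysates were run on SDS-PAGE (10% separating, 4% stacking gel) and transferred to PVDF. Membranes were blocked 2 h in 5% milk/TBST, probed overnight at 4℃ with anti-c-myc and anti-β-actin, and given secondary antibody for 2 h.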

Structure (SMILES) | IC50 [1] | IC50 (HL-60) | IC50 (MV4-11 [2]) | other results
Cc1ccc(Nc2ncc3c(n2)N(C2CCCC2)Cc2nnc(C)n2-3)cc1 | 0.38 µM | 29 µM | 7.34 µM | 
Cc1ccccc1Nc1ncc2c(n1)N(C1CCCC1)Cc1nnc(C)n1-2 | 0.41 µM | > 30 µM | 8.46 µM | 
Cc1nnc2n1-c1cnc(Nc3ccc(C(C)(C)C)cc3)nc1N(C1CCCC1)C2 | > 30 µM | > 30 µM | > 30 µM | 
Cc1nnc2n1-c1cnc(Nc3ccc([N+](=O)[O-])cc3)nc1N(C1CCCC1)C2 | 0.54 µM | > 30 µM | 21.4 µM | 
Cc1nnc2n1-c1cnc(Nc3ccc(C(C)C)cc3)nc1N(C1CCCC1)C2 | 0.86 µM | > 30 µM | 16.2 µM | 
CCCCc1ccc(Nc2ncc3c(n2)N(C2CCCC2)Cc2nnc(C)n2-3)cc1 | 1.43 µM | > 30 µM | > 30 µM | 
Cc1cccc(Nc2ncc3c(n2)N(C2CCCC2)Cc2nnc(C)n2-3)c1 | 1.56 µM | > 30 µM | > 30 µM | 
Cc1nnc2n1-c1cnc(Nc3ccc(S(C)(=O)=O)cc3)nc1N(C1CCCC1)C2 | 0.089 µM | 7.85 µM | 1.92 µM | 
Cc1nnc2n1-c1cnc(Nc3ccccc3[N+](=O)[O-])nc1N(C1CCCC1)C2 | 0.18 µM | > 30 µM | 10.7 µM | 
COc1ccccc1Nc1ncc2c(n1)N(C1CCCC1)Cc1nnc(C)n1-2 | 0.16 µM | 19.2 µM | 4.17 µM | 
Cc1nnc2n1-c1cnc(Nc3ccc(F)cc3)nc1N(C1CCCC1)C2 | 1.28 µM | > 30 µM | > 30 µM | 
COc1ccc(Nc2ncc3c(n2)N(C2CCCC2)Cc2nnc(C)n2-3)cc1 | 0.16 µM | 18.7 µM | 4.84 µM | 
COc1cccc(Nc2ncc3c(n2)N(C2CCCC2)Cc2nnc(C)n2-3)c1 | 0.18 µM | 25.5 µM | 6.74 µM | 
Cc1nnc2n1-c1cnc(Nc3ccc(Cl)cc3)nc1N(C1CCCC1)C2 | 1.54 µM | > 30 µM | > 30 µM | 
Cc1sc2c(c1C)C(c1ccc(Cl)cc1)=N[C@@H](CC(=O)OC(C)(C)C)c1nnc(C)n1-2 | 0.066 µM | 2.91 µM | 0.57 µM | Activity (MV4-11 [3]): 84.5%; Activity (MV4-11 [4]): Dose-dependent effect; Activity (MV4-11 [5]): 2.5%; Activity (MV4-11 [6]): 31.9%; Activity (MV4-11 [7]): 6.1%; Activity (MV4-11 [8]): 4%; Activity (MV4-11 [9]): 0.2%; Activity (MV4-11 [10]): 9.1%; Activity (MV4-11 [11]): 61.6%
Cc1nnc2n1-c1cnc(Nc3cccc(Cl)c3)nc1N(C1CCCC1)C2 | 1.43 µM | > 30 µM | > 30 µM | 
Cc1nnc2n1-c1cnc(Nc3ccc(N)cc3)nc1N(C1CCCC1)C2 | 0.079 µM | 7.16 µM | 1.53 µM | Activity (MV4-11 [3]): 89.7%; Activity (MV4-11 [4]): Dose-dependent effect; Activity (MV4-11 [5]): 3.8%; Activity (MV4-11 [6]): 20.4%; Activity (MV4-11 [7]): 5.9%; Activity (MV4-11 [12]): Active; Activity (MV4-11 [8]): 3.4%; Activity (MV4-11 [9]): 0.5%; Activity (MV4-11 [10]): 3.9%; Activity (MV4-11 [11]): 72.5%
Cc1nnc2n1-c1cnc(Nc3ccccc3)nc1N(C1CCCC1)C2 | 0.22 µM | 21.4 µM | 5.53 µM | 
COc1ccc(Nc2ncc3c(n2)N(C2CCCC2)Cc2nnc(C)n2-3)cc1OC | 0.22 µM | 26.7 µM | 6.79 µM | 
